For one test, the system named is MCF7. Briefly: Anticancer activity against human MCF7 cells assessed as inhibition of cell growth measured after 72 hrs by MTT assay. Type of test: functional, cell-based. The settings on record: MCF7, 72 h. Summed up:
(§1)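 Cells seeded at 3000 exponentially growing cells/well and incubated 12 h at 37 °C. Medium then replaced with fresh medium containing graded compound concentrations for 72 h; 5-FU positive control. MTT (5 mg/mL solution) added for 4 h, formazan dissolved in DMSO, absorbance read at 570 nm (reference 630 nm). Relative percentage inhibition of viable cells calculated; IC50 reported as mean ± standard deviation.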
On the technique in general: Tetrazolium dyes change colour on reduction, which living cells bring about.

The subject of the next test is MGC-803. Briefly: Anticancer activity against human MGC-803 cells assessed as inhibition of cell growth measured after 72 hrs by MTT assay. The note with it: MGC-803, 72 h. Type of test: functional, cell-based. The procedure, abridged:
as §1

For the next test, the system named is HeLa. Briefly: Anticancer activity against human HeLa cells assessed as inhibition of cell growth measured after 72 hrs by MTT assay. Type of test: functional, cell-based. Summed up: as §1
Test [1] relates to Human immunodeficiency virus 1. The test is described as follows: Anti-HIV activity against HIV-1 3B infected in human MT4 cells assessed as protection against virus-induced cytopathicity measured after 5 days by MTT assay. It counts as functional, organism-based. The settings on record: Human immunodeficiency virus 1, 3B, MT4, 120 h. For orientation: Protection from cytopathic effect is a common read-out in antiviral testing.

This passage reports IC50 and EC50 results from ChEMBL document CHEMBL4837218, “Synthesis and in vitro antitumour activity of 4(R)-methyl-3-O-phosphonomethyl-α-l-threose nucleosides” (Eur J Med Chem, 2021).

Consider `C[C@H]1O[C@@H](n2cc(F)c(N)nc2=O)[C@H](O)[C@H]1OCP(=O)(O)O`, for which the IC50 in the test with MCF7, in the test on MGC-803 and in the test with HeLa was over 16 µM throughout.

For `C[C@H]1O[C@@H](n2ccc(=O)[nH]c2=O)[C@H](O)[C@H]1OCP(=O)(O)O`, the 50% inhibitory concentration (IC50) in the test on MCF7, in the test on MGC-803 and in the test with HeLa was over 16 µM each time.

For the compound `C[C@H]1O[C@@H](n2cnc3c(N)ncnc32)[C@H](O)[C@H]1OCP(=O)(O)O`, the half-inhibitory concentration (IC50) in the test on MCF7, in the test with MGC-803 and with HeLa was over 16 µM each time.

Regarding `C[C@H]1O[C@@H](n2ccc(N)nc2=O)[C@H](O)[C@H]1OCP(=O)(O)O`, the IC50 with MCF7, with MGC-803 and in the test on HeLa was over 16 µM each time.

With `C[C@H]1O[C@@H](n2cc(F)c(=O)[nH]c2=O)[C@H](O)[C@H]1OCP(=O)(O)O`, the concentration for half-maximal inhibition (IC50) in the test on MCF7, in the test with MGC-803 and in the test on HeLa was over 16 µM throughout.

For the compound `Cc1cn([C@@H]2O[C@H](C)[C@H](OCP(=O)(O)O)[C@H]2O)c(=O)[nH]c1=O`, the IC50 in the test on MCF7, in the test with MGC-803 and with HeLa was over 16 µM each time.

`Nc1ncnc2c1ncn2[C@H]1C[C@@H](OCP(=O)(O)O)CO1`: the half-maximal effective concentration (EC50) (commonly the midpoint of the concentration-response curve) in test [1] came to 2.5 µM.

As to `C[C@H]1O[C@@H](n2cc(Cl)c(=O)[nH]c2=O)[C@H](O)[C@H]1OCP(=O)(O)O`, the IC50 in the test with MCF7, in the test on MGC-803 and in the test on HeLa was over 16 µM in each case.

With `Cc1cn([C@H]2C[C@@H](OCP(=O)(O)O)CO2)c(=O)[nH]c1=O`, the half-maximal effective concentration (EC50) in test [1] amounted to 6.59 µM.
